The source made the active and inactive calls. The rule behind the calls is not given here.
Experiments:
[1] = target: GABA-A receptor; anion channel; experiment: In vitro displacement of [3H]diazepam from GABA-A benzodiazepine receptor in rat cerebral cortex; format: tissue-based
How it was run: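 Cortex from adult male Sprague–Dawley rats homogenized in 50 mM Tris-HCl pH 7.4, homogenization–centrifugation repeated three times in total. Membranes incubated with graded compound concentrations and [3H]diazepam (final 2 nM) for 90 min at 4 °C. Bound ligand collected by rapid GF/B filtration and counted by liquid scintillation. Nonspecific binding defined with 5 μM flunitrazepam.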

Mus musculus [2] = experiment: Dose required to antagonize Diazepam (2.5 mg/kg) anticonvulsant effects in mice treated with pentylenetetrazole (80 mg/kg); format: functional
How it was run: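 Adult male mice (20–25 g) given diazepam 2.5 mg/kg ip in 10% diluted emulphor–90% saline. Drug or vehicle given ip 5 min later, then PTZ 80 mg/kg ip (CD100) after another 5 min. Two independent raters scored clonic-tonic convulsions; animals counted protected if seizure-free for 15 min. ED50 = dose antagonizing diazepam's anticonvulsant effect in 50% of mice.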

Mus musculus [3] = experiment: Dose required to induce convulsions in mice treated with subconvulsant pentylenetetrazole (40 mg/kg); format: functional
How it was run: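 Adult male mice (20–25 g) given drug ip (suspended in 10% diluted emulphor–90% saline, HCl salts), then challenged 5 min later with subconvulsant PTZ (40 mg/kg ip). Two independent raters observed clonic-tonic convulsions. ED50 = dose inducing convulsions in 50% of mice. Highest dose tested 40 mg/kg.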

[4] = In vitro displacement of [3H]-diazepam from GABA-A benzodiazepine receptor in rat cerebral cortex; format: tissue-based
How it was run: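 Cortex from adult male Sprague–Dawley rats homogenized in 50 mM Tris-HCl pH 7.4, washed three times and resuspended. Incubated with varying test concentrations and [3H]diazepam (2 nM final) for 90 min at 4 °C. Ended by GF/B filtration, radioactivity counted by scintillation. Nonspecific binding defined with 5 μM flunitrazepam. IC50 reported.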

Mus musculus [5] = experiment: Dose required to antagonize Diazepam (2.5 mg/kg) anticonvulsant effects in mice treated with pentylenetetrazole (80 mg/kg) (inactive); format: functional, organism-based
Mus musculus [6] = experiment: Dose required to induce convulsions in mice treated with subconvulsant pentylenetetrazole (40 mg/kg) (inactive); format: functional, organism-based

IC50 [1] [nM]	SMILES	other results
106	c1ccc(CNc2ccc3[nH]c4cnccc4c3c2)cc1	ED50 (Mus musculus [2]): 38 mg/kg; ED50 (Mus musculus [3]): 28 mg/kg
50	O=C(OC1CCCC1)c1cc2c3ccccc3nc-2c[nH]1	
1470	OCc1cc2c3ccccc3nc-2c[nH]1	
1300	Nc1ccc2[nH]c3cnccc3c2c1	
> 5000	c1ccc(CNc2ccc3[nH]c4ccccc4c3c2)cc1	
	c1ccc2c(c1)[nH]c1cnccc12 [NORHARMANE]	IC50 [4]: 1620 nM
76	OCc1cc2c3cc(NCc4ccccc4)ccc3nc-2c[nH]1	ED50 (Mus musculus [5]): inactive; ED50 (Mus musculus [3]): 40 mg/kg
58	CC(=O)c1cc2c3ccccc3nc-2c[nH]1	

SMILES	IC50 [1] [nM]	other results
COC(=O)c1cc2c(cn1)[nH]c1ccc(NCc3ccccc3)cc12	10	ED50 (Mus musculus [2]): 15.5 mg/kg; ED50 (Mus musculus [6]): inactive
